The values below come from PubChem BioAssay AID434971 (Sanford-Burnham Center for Chemical Genomics, 2010).

As a reminder, the inhibition is the relative decrease from the control value, in per cent.

In all, about 11,000 compounds went through this assay and about 510 (4.6%) were called active.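 Rule for the calls: active = inhibition of at least 40% at 10 µM in either of the two replicates; inactive = the rest.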 The entries come from a sample that favours actives as a whole.

The assay relates to intestinal alkaline phosphatase [Mus musculus]. As to the kind of experiment: inhibitors of mouse IAP, confirmation, biochemical, luminescence, single concentration (AID 434971).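 Note: plate controls were DMSO wells with enzyme for no effect and buffer wells lacking enzyme for full effect.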 The note with it: purified mouse IAP, CDP-Star luminescence, 30 min; at 10 µM; hits give high values. In a few lines:
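Test system: mouse IAP enzyme / Times: 30 min reaction at room temperature / Detection: luminescence / Controls: no-enzyme negative control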
Consider `NS(=O)(=O)c1ccc(-c2ccc(/C=C3\SC(=O)NC3=O)o2)cc1`, for which the inhibition was 68.1% (active). Consider `C#CCOCCOCCOCCNc1nc(N2CCN(C(=O)CCCCCCCCCCNC(=O)Cn3cc(CCCCCN)nn3)CC2)nc(N2CCN(C(=O)CCCCCCCCCCNC(=O)[C@H](CO)n3cc(CCCSC)nn3)CC2)n1`, for which the inhibition is -153% (inactive). As for `O=C(Nc1nc(-c2ccco2)c(-c2ccco2)s1)c1ccco1`, the figure is 74.3% (active).

As to `COc1ccc(CN2CCC(n3nccc3NC(=O)CCCc3ccccc3)CC2)cc1C`, the inhibition is -140% (inactive).

Regarding `CC(C)S(=O)(=O)c1csc(NC(=O)Nc2ccc(Cl)cc2)c1Cl`, the inhibition is -116% (inactive). For `Cc1cc(NC(=O)Nc2ccc(Cl)cc2)n(-c2ccccc2)n1` the value was -107% (inactive); for `O=c1ccc2c(-c3ccccc3S(=O)(=O)O)c3ccc(O)c(O)c3oc-2c1O`, 79.7% (active). As for `Clc1ccccc1CSc1nnc(-c2ccco2)c(-c2ccco2)n1`, the inhibition was 71.8% (active).

As for `c1ccc(CSc2nnc(-c3ccco3)c(-c3ccco3)n2)cc1`, the inhibition was 69% (active).

As to `Cc1cccc(CN2CCC(CNC(=O)Nc3ccc(F)c(Cl)c3)CC2)c1`, the inhibition was -115% (inactive).

Take `Cc1ccc(Cc2cnc(N)s2)o1`: the inhibition was 58.5% (active).

For the compound `Nc1ccc2nc3c(=O)[nH]c(=S)[nH]c3nc2c1`, the inhibition is 78.3% (active). Regarding `c1ccc(-c2cc3c(NCC4COc5ccccc5O4)ncnc3s2)cc1` (stereo not given), the inhibition was -97.1% (inactive).

For the compound `COc1cc(/C=N\Nc2nc(-c3cccs3)c(NC(C)=O)s2)ccc1O`, the inhibition is 47% (active). As for `COc1cccc(/C=N\NC(=O)C2=NNC(=O)C2C)c1O` (stereo not given), the figure is 60.2% (active); as for `COc1cc(C(=O)Nn2c(O)c(C3=c4ccccc4=NC3=O)sc2=S)ccc1O`, 93.1% (active). Turning to `COC(=O)c1ccc(NC(=O)Nc2ccc(C)cc2)cc1`, the inhibition is -115% (inactive). `CCc1ccc(NC(=O)NC(C)c2ccc3c(c2)OCO3)cc1` (stereo not given): the inhibition is -166% (inactive). For `CCn1cc(CN2CCC(C(=O)Nc3cccc(-c4cccc(Cl)c4)c3)CC2)c(C)n1` the value was -396% (inactive); for `O=C(CCCN1C(=O)/C(=C\c2ccco2)SC1=S)Nc1cccc2ccccc12`, 49.1% (active); for `COc1ccccc1-n1c(-c2cc(-c3ccco3)[nH]n2)n[nH]c1=S`, 68.7% (active). As for `O=C(CCCN1C(=O)/C(=C/c2ccco2)SC1=S)Nc1ccccc1`, the inhibition was 49.1% (active). Consider `O=C(Nc1cccc(F)c1)NC1CCCCCCC1`, for which the inhibition was -142% (inactive). Regarding `Oc1ccc(CNc2ccccc2O)cc1`, the inhibition was 41.2% (active). With `O=c1[nH]c(=S)[nH]c2[nH]c(=S)[nH]c12`, the inhibition is 81.9% (active). For the compound `O=[N+]([O-])c1cc(Cl)cc(/C=N/NC(=S)Nc2cc(S(=O)(=O)N3CCOCC3)ccc2Cl)c1O`, the inhibition was 40.3% (active). As for `CCn1cc(CN2CCC(C(=O)Nc3cccc(-c4cccc(Cl)c4)c3)CC2)cn1`, the figure is -329% (inactive). For `OCCCN1c2ccccc2Nc2nnc(-c3ccccc3)cc21`, the inhibition is -208% (inactive). Turning to `Cc1ccc(C)c(CN2CCC(CNC(=O)Nc3ccc(C)c(F)c3)CC2)c1`, the inhibition was -116% (inactive).

Regarding `Oc1cc(O)c2c(c1)OC(c1ccc(O)c(O)c1)C(O)C2` (stereo not given), the inhibition is 84.5% (active). Consider `O=C(Nc1cccc(-c2cccc(Cl)c2)c1)C1CCN(C2CCC2)CC1`, for which the inhibition is -294% (inactive). Regarding `COc1ccc(OC)c(Nc2nc(-c3ccc(O)c(O)c3)cs2)c1`, the inhibition was 74.3% (active). For `CCN(c1ccccc1)S(=O)(=O)c1ccc2[nH]c(=O)[nH]c2c1` the value was 73.4% (active); for `Cc1cc(C)cc(NC(=O)NC2CCCCCCC2)c1`, -237% (inactive). Take `COc1ccc(NC(=O)NC2CC3CCCC(C2)N3Cc2ccccc2)cc1` (stereo not given): the inhibition is -171% (inactive).
